# Experimental data as given in ChEMBL document CHEMBL4387709, “Discovery of Quinoline Analogues as Potent Antivirals against Enterovirus D68 (EV-D68)” (J Med Chem, 2019).
# The source made the active and inactive calls. No cut-off for these calls is given here.
# Legend:
# [1] = system: enterovirus D68; experiment: Antiviral activity against Enterovirus D68 US/KY/14-18953 infected in human RD cells assessed as inhibition of virus-induced cytopathic effect incubated for 5 mins under shaking condition and measured after 3 days by neutral red dye-based photometric method; type: functional, organism-based; conditions: Enterovirus D, US/KY/14-18953, RD
# How it was run: (§1)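 RD cells seeded one day ahead to ~90% confluence, PBS (Mg/Ca) wash, infected at ~MOI 0.01 with EV-D68 in DMEM/2% FBS/30 mM MgCl2 at 33 °C, 5% CO2. Compounds and 1% P/S added after 1 h. Plates shaken ~5 min, held 3 days, viable cells stained with neutral red (66 µg/ml), A540 read. EC50 from dose-response fits, triplicates.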
# [2] = system: RD; experiment: Cytotoxicity against human RD cells after 3 days by neutral red dye-based photometric method; type: cell-based; conditions: rd, 72 h
# [3] = system: RD; experiment: Inhibition of 2C protein in Enterovirus D68 US/KY/14-18953 infected in human RD cells assessed as reduction of viral RNA synthesis at 1 uM measured at 9 hrs post infection by reagent-based RT-qPCR method relative to control; type: cell-based
# How it was run: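 DNase-treated. 1.2 µg reverse-transcribed with oligo(dT)18. qPCR run 95 °C 10 min, then 40 cycles of 95 °C 15 s/60 °C 60 s, with melt curve. Compared with DMSO control, one-way ANOVA, mean of two experiments ± SD.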
# [4] = system: Influenza B virus; experiment: Antiviral activity against Influenza B virus (B/Brisbane/60/2008) at 10 uM after 2 days by plaque assay; type: functional, organism-based
# [5] = system: enterovirus D68; experiment: Antiviral activity against Enterovirus D68 […] infected in human RD cells assessed as inhibition of virus-induced cytopathic effect incubated for 5 mins under shaking condition and measured after 3 days by neutral red dye-based photometric method; type: functional, organism-based; conditions: Enterovirus D; how it was run: as §1
# [6] = system: A 172; experiment: Cytotoxicity against human A172 cells after 3 days by neutral red dye-based photometric method; type: cell-based; conditions: a 172, 72 h
# How it was run: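 Uninfected cells run as in the CPE assay (33 °C, 3 days, same media) with compound. Viability by neutral red staining and 540 nm absorbance. CC50 from dose-response curves, triplicate experiments.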
# [7] = Selectivity index, ratio of CC50 for human A172 cells to EC50 for Enterovirus D68 US/KY/14-18953 infected in human A172 cells; type: toxicity, cell-based; conditions: read-out: Ratio CC50/EC50
# How it was run: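 A172 cells kept in DMEM with 10% FBS and 1% P/S, grown to about 90% confluency, then infected at MOI about 0.3 in DMEM with 2% FBS and 30 mM MgCl2 at 33 °C. After 1 h, P/S and compounds were added. Viable cells were stained with neutral red after 3 days (A540). CC50 came from the same assay without virus. EC50 and CC50 were fitted from triplicate dose-response data, and SI = CC50/EC50.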
# [8] = Selectivity index, ratio of CC50 for human SH-SY5Y cells to EC50 for Enterovirus D68 US/KY/14-18953 infected in human SH-SY5Y cells; type: toxicity, cell-based; conditions: read-out: Ratio CC50/EC50
# How it was run: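 SH-SY5Y cells grown in 50% DMEM/50% F-12 with 10% FBS and 1% P/S to about 90% confluency, then infected at MOI about 1 in DMEM with 2% FBS and 30 mM MgCl2 at 33 °C. Compounds were added after 1 h. Neutral red staining was read at 540 nm after 3 days. CC50 came from uninfected cells under the same conditions. Values were triplicate dose-response fits, and SI = CC50/EC50.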
# [9] = system: enterovirus D68; experiment: Antiviral activity against Enterovirus D68 US/MO/14-18947 infected in human SH-SY5Y cells assessed as inhibition of virus-induced cytopathic effect incubated for 5 mins under shaking condition and measured after 3 days by neutral red dye-based photometric method; type: functional, organism-based; conditions: Enterovirus D, US/MO/14-18947, SH-SY5Y
# How it was run: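 Virus at ~MOI 1 applied to SH-SY5Y cells (50% DMEM/50% F-12, 10% FBS) at ~90% confluence in DMEM/2% FBS/30 mM MgCl2 at 33 °C. Compounds added after 1 h with 1% P/S, shaken ~5 min, incubated 3 days. Viability read by neutral red uptake (A540). EC50 fitted from dose-response, triplicate.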
compound,measurement,setting,value
O=C(NCCN1CCCC1)c1cc(-c2cccs2)nc2ccccc12,EC50,[1],60 nM
same,CC50,[2],40000 nM
same,inhibition,[3],> 99%
same,Activity,[4],inactive
same,EC50,[5],70 nM
same,CC50,[6],65400 nM
same,selectivity ratio,[7],1310
same,selectivity ratio,[8],933
same,EC50,[9],20 nM
